For experiment [1], the target named is Leukotriene B4 receptor (Homo sapiens) (UniProt Q9NPC1+Q15722). The experiment is described as follows: Inhibition of [3H]LTB4 binding to leukotriene B4 receptor of human peripheral neutrophils (PMN) at a concentration of 0.1 uM. It is filed as protein assay. In a few lines:
(§1)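 Neutrophils isolated by Ficoll-Hypaque centrifugation, dextran 70 sedimentation and hypotonic lysis (≥90% neutrophils, ≥90% viable), 2 × 10^7 cells/mL in Hank's balanced salt solution with 0.1% ovalbumin. Compound in DMSO plus 2.65 nM [3H]LTB4 (stock), 10 min at 4 °C. Cells spun through dibutyl/dinonyl phthalate (7:2), pellet counted by scintillation. Triplicate incubations averaged. Reported as % inhibition of specific binding; nonspecific binding taken with >2000-fold excess unlabeled LTB4.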

Experiment [2] has as its target Leukotriene B4 receptor 1 (Homo sapiens) (UniProt Q15722). The experiment is described as follows: Inhibition of binding of [3H]LTB4 to the leukotriene B4 receptor of human peripheral neutrophils (PMN) at a concentration of 10 uM. In short, it runs like this: as §1
Experiment [3] has the same target. The experiment is described as follows: Inhibition of [3H]LTB4 binding to leukotriene B4 receptor from human peripheral neutrophils (PMN), at a concentration of 1 uM. In short, it runs like this:
as §1

The term inhibition denotes the drop in the measured response relative to a control, in per cent.

Leukotriene B4 receptor 1 (Homo sapiens), sequence (Q15722 whole entry): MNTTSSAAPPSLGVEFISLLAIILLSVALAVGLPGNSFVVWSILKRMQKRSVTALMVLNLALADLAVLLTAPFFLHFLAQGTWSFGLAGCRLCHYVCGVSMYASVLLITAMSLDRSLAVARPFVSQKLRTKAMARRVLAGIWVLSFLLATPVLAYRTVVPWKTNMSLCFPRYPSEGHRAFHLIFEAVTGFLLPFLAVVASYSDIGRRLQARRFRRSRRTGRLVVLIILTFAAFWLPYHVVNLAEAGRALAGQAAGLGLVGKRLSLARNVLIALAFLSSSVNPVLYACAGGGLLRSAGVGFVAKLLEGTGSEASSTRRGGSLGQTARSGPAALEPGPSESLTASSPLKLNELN
Leukotriene B4 receptor (Homo sapiens), sequence (Q15722 whole entry, looked up): as the sequence (Q15722 whole entry) above
Leukotriene B4 receptor (Homo sapiens), sequence (Q9NPC1 whole entry, looked up): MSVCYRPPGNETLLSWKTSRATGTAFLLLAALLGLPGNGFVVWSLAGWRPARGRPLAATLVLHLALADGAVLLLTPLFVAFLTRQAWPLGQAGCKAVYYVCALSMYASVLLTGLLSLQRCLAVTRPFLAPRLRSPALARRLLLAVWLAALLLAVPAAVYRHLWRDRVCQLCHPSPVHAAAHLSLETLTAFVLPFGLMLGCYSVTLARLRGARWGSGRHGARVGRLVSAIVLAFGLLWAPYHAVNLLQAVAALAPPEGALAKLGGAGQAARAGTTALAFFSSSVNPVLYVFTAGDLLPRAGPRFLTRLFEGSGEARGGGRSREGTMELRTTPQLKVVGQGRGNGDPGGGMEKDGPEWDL

Take `CCc1cc(C(C)=O)c(O)cc1OCCCC(C)(C)C(N)=O`: the inhibition in experiment [1] was 16%; in experiment [2], 92%; in experiment [3], 51%.
In the same order, the values of `CCc1cc(C(C)=O)c(O)cc1OCCCCCCC(C)(C)C#N` are 11%, 65% and 30%.
In the same order, the values of `CCc1cc(C(C)=O)c(O)cc1OCCCCCC(C)(C)c1nn[nH]n1` are 56%, 102% and 93%.
For `CCc1cc(C(C)=O)c(O)cc1OCCCCCC(C)(C)c1nnnn1C`, the inhibition in experiment [1] was determined as 14%; in experiment [2], 99%; in experiment [3] it was 59%.
In the same order, the values of `CCc1cc(C(C)=O)c(O)cc1OCc1cccc(C#N)c1` are 18%, 58% and 61%.
In the same order, the values of `CCc1cc(C(C)=O)c(O)cc1OCCCCCC(C)(C)c1nnn(C)n1` are 16%, 95% and 66%.
Take `C=CCc1cc(C(C)=O)c(O)cc1OCc1cccc(C#N)c1`: the inhibition turned out to be 25% in experiment [1], 71% in experiment [2] and 58% in experiment [3].
The matching figures for `CCc1cc(C(C)=O)c(O)cc1OCCCCCCCC(C)(C)C#N`: 6%, 66% and 29%.
In the same order, the values of `CCc1cc(C(C)=O)c(O)cc1OCCCCC(C)(C)C#N` are 5%, 79% and 30%.
In the same order, the values of `CCc1cc(C(C)=O)c(O)cc1OCCCC(C)(C)C#N` are 13%, 85% and 46%.
In the case of `CCc1cc(C(C)=O)c(O)cc1OCc1ccc(C#N)cc1`, the inhibition came out at 0% in experiment [1], 7% in experiment [2] and 11% in experiment [3].
In the same order, the values of `CCc1cc(C(C)=O)c(O)cc1OCCCCCC(C)(C)C(=O)O` are 20%, 104% and 73%.
In the same order, the values of `CCc1cc(C(C)=O)c(O)cc1OCCCC(C)(C)C(=O)O` are 12%, 89% and 43%.
The matching figures for `CCc1cc(C(C)=O)c(O)cc1OCCCCCC(C)(C)C#N`: 17%, 85% and 53%.
`CCc1cc(C(C)=O)c(O)cc1OCCCC(C)(C)c1nnn[nH]1`: the results for the inhibition in experiment [1], in experiment [2] and in experiment [3] were 28%, 100% and 76%, respectively.

The record behind these values is ChEMBL document CHEMBL1126041, “Leukotriene B4 receptor antagonists: the LY255283 series of hydroxyacetophenones” (J Med Chem, 1992).
